How the values were obtained:
Format in all cases: in vitro ADME
Conditions in all cases: 250 μM substrate, 5 μg protein, 60 min, 37 °C
UGT1A3 = biological target: T1, UGT1A3 (Homo sapiens, UniProt P35503); test: Screening of recombinant UGT1A3 for glucuronidation activity
T1 sequence (P35503 29-534): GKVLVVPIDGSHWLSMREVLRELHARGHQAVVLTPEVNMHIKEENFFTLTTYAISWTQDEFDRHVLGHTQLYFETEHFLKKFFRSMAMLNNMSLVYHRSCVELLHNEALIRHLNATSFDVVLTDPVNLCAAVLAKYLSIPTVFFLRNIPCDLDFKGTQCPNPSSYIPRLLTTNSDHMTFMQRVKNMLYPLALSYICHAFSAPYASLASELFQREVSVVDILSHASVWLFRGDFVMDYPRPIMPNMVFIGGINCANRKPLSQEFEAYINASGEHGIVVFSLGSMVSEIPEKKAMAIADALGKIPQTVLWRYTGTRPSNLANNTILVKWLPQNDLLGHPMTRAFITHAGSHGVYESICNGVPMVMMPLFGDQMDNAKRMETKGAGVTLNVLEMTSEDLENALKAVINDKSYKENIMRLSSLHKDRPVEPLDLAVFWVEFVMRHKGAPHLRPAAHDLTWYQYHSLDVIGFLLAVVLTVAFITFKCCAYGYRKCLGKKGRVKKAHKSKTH
Summary of the method: (§1)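 UGT1A1, 1A3, 1A4 and 1A6–1A10 were His-tagged and expressed in baculovirus-infected Sf9 cells; UGT2B4, 2B7, 2B15 and 2B17 were commercial membranes run per supplier protocol. 5 μg membrane protein with 250 μM substrate, 2 mM UDP-GlcUA, Tris–HCl pH 7.4, MgCl2, saccharolactone, 2% DMSO; 37 °C, 60 min; no-substrate controls. Products measured by HPLC-UV/vis; β-glucuronidase hydrolysis separated O- from carboxyl glucuronides.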

UGT1A9 = biological target: T2, UGT1A9 (Homo sapiens, UniProt O60656); test: Screening of recombinant UGT1A9 for glucuronidation activity
T2 sequence (O60656 26-530): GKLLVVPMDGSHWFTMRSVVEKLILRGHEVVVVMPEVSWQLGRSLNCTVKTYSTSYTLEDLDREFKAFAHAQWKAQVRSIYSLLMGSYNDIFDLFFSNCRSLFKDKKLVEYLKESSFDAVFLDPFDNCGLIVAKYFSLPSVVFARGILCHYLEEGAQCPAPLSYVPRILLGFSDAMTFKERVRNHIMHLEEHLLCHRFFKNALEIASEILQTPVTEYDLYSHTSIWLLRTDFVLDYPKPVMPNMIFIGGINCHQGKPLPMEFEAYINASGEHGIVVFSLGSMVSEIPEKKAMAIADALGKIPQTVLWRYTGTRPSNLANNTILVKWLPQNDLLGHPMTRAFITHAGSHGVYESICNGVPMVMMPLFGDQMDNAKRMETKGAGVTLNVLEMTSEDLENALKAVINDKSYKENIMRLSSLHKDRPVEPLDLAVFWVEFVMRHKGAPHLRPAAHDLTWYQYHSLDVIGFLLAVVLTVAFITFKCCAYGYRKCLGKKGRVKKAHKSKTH
Summary of the method: as §1

UGT1A1 = biological target: T3, UGT1A1 (Homo sapiens, UniProt P22309); test: Screening of recombinant UGT1A1 for glucuronidation activity
T3 sequence (P22309 26-533): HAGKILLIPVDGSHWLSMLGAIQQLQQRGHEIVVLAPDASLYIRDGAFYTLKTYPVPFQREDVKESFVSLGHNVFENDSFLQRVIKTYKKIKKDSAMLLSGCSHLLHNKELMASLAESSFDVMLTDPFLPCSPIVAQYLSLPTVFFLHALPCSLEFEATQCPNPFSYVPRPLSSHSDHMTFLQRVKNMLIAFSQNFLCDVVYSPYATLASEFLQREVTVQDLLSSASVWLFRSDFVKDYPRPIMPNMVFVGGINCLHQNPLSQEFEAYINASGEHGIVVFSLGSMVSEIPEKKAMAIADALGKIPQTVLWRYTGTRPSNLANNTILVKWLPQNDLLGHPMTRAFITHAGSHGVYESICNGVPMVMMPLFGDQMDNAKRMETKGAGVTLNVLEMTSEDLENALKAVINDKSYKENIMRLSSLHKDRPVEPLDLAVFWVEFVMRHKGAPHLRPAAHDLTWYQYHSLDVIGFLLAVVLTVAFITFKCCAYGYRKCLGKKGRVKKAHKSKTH
Summary of the method: as §1

UGT1A8 = biological target: T4, UGT1A8 (Homo sapiens, UniProt Q9HAW9); test: Screening of recombinant UGT1A8 for glucuronidation activity
T4 sequence (Q9HAW9 26-530): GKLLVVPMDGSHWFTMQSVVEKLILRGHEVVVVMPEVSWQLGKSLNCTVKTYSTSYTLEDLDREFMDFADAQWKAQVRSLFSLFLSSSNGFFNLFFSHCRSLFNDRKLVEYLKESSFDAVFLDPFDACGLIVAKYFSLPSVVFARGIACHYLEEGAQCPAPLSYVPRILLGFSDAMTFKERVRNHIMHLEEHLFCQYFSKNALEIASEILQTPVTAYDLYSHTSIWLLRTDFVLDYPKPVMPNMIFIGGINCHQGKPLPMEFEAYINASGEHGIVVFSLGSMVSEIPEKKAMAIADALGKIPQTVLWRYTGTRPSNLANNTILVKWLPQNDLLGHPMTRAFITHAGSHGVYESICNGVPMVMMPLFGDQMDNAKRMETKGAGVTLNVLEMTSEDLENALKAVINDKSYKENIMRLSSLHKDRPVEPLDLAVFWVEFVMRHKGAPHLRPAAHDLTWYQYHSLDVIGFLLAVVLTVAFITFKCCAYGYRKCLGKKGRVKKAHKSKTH
Summary of the method: as §1

UGT1A7 = biological target: T5, UGT1A7 (Homo sapiens, UniProt Q9HAW7); test: Screening of recombinant UGT1A7 for glucuronidation activity
T5 sequence (Q9HAW7 26-530): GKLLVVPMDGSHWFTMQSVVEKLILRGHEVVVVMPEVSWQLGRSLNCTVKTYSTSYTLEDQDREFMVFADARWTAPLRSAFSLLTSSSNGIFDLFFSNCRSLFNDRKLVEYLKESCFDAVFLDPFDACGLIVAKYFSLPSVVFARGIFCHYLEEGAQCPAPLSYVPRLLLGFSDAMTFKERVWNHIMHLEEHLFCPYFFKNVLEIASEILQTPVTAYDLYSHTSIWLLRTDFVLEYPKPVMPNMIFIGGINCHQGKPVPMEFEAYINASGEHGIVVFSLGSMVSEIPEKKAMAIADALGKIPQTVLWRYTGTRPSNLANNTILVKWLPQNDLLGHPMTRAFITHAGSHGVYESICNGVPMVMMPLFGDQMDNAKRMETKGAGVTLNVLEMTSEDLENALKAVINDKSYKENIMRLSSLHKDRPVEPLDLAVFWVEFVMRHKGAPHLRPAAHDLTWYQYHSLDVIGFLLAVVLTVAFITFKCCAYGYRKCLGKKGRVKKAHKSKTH
Summary of the method: as §1

SMILES | glucuronidation activity (glucuronide formed) (UGT1A3) | glucuronidation activity (glucuronide formed) (UGT1A9) | glucuronidation activity (glucuronide formed) (UGT1A1) | glucuronidation activity (glucuronide formed) (UGT1A8) | glucuronidation activity (glucuronide formed) (UGT1A7)
COc1ccc(/C=C(/C(=O)O)c2cc(OC)c(OC)c(OC)c2)cc1O [NI-12a, (E)-3-(3-hydroxy-4-methoxyphenyl)-2-(3,4,5-trimethoxyphenyl)acrylic acid] | both COO- and O-glucuronides | only the hydroxyl metabolite | only the carboxyl metabolite | only the hydroxyl metabolite | only the hydroxyl metabolite
COc1ccc(C=Cc2cc(OC)cc(OC)c2/C=N/O)cc1 [NI-ST-05, (E)-2,4-dimethoxy-6-(4-methoxystyryl)benzaldehyde oxime] | inactive | catalyzed the formation of the C=N–O-glucuronide | catalyzed the formation of the C=N–O-glucuronide | inactive | inactive
COc1cc(/C=C/c2cc([N+](=O)[O-])c(O)c([N+](=O)[O-])c2)cc(OC)c1 [DNR-1, (E)-4-(3,5-dimethoxystyryl)-2,6-dinitrophenol] | No activity | No activity | No activity | No activity | No activity
